The values below come from ChEMBL document CHEMBL1146234, “Synthesis and biological evaluation of N-pyrazolyl-N'-alkyl/benzyl/phenylureas: a new class of potent inhibitors of interleukin 8-induced neutrophil chemotaxis” (J Med Chem, 2007).

As a reminder, the inhibition is the share of the control response that was lost under treatment.

The species entered for experiment [1] is Homo sapiens. Put plainly: Inhibition of pyk2 50Kda region in human neutrophils assessed as reduction of IL8 stimulated tyrosin phosphorylation at 0.01 uM after 30 mins. In outline:
(§1)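 Neutrophils (2.5 × 10⁷ cells/mL) were treated with 10⁻³ M diisopropylfluorophosphate for 30 min at room temperature. They were then incubated 30 min ± compound and stimulated with 10⁻⁷ M IL8 for 0.5 min. Samples were boiled in SDS buffer and run on 7.5-20% SDS-PAGE, then blotted to nitrocellulose. Blots were probed overnight at 4 °C with anti-phosphotyrosine mAb 4G10 and detected by ECL. Ponceau S staining confirmed equal loading.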

Experiment [2] concerns the target Mitogen-activated protein kinase 3 (Homo sapiens) (UniProt P27361). The experiment can be described thus: Binding affinity to ERK1.
In experiment [3] the target is T1, Mitogen-activated protein kinase 13 (Homo sapiens) (UniProt O15264).
T1 sequence (whole entry): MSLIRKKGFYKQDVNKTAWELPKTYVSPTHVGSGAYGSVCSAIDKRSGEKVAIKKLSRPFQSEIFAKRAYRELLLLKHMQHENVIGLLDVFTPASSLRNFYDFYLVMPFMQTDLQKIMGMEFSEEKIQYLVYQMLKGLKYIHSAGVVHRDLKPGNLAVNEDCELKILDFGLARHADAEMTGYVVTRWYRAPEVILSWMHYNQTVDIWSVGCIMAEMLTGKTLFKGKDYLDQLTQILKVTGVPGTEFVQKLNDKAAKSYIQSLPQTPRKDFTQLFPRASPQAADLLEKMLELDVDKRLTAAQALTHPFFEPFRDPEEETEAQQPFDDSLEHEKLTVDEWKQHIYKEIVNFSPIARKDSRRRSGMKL
The experiment can be described thus: Binding affinity p38delta.

Experiment [4] concerns the target Tyrosine-protein kinase HCK (Homo sapiens) (UniProt P08631). The experiment can be described thus: Binding affinity to Hck.
The species named for experiment [5] is Homo sapiens. Put plainly: Inhibition of pyk2 60-70Kda region in human neutrophils assessed as reduction of IL8 stimulated tyrosin phosphorylation at 0.01 uM after 30 mins. The gist of the method: as §1
Experiment [6] addresses T2, Tyrosine-protein kinase ZAP-70 (Homo sapiens) (UniProt P43403).
T2 sequence (whole entry): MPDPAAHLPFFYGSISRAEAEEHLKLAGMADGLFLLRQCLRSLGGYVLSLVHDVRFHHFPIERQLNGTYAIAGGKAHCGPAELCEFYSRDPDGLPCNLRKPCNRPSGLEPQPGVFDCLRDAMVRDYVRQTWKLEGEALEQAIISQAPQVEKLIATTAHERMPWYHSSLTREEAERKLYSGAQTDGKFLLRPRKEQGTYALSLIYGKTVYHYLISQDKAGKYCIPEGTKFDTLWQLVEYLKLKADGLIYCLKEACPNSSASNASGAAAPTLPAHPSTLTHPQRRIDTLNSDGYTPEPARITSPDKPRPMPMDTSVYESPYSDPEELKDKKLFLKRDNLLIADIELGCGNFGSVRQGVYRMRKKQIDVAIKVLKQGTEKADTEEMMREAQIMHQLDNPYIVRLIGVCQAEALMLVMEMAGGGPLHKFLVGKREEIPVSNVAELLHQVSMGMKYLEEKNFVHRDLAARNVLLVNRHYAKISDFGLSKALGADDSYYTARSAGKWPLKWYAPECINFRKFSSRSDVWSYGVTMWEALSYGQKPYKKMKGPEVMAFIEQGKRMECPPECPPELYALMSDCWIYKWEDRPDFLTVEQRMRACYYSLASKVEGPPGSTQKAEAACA
Put plainly: Binding affinity to Zap70.

Experiment [7] addresses RAC-alpha serine/threonine-protein kinase (Homo sapiens) (UniProt P31749). Put plainly: Inhibition of IL8-induced Akt phosphorylation in human neutrophils at 0.01 uM. In outline:
(§2)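 Purified human neutrophils (1 × 10⁷ cells/mL) were pretreated 30 min with compound, then exposed to 10 nM IL8 or none for 5 min at 37 °C. Cells were lysed in NP40 buffer, and protein was quantified by BCA. Then […] protein per lane was run on 12% SDS-PAGE, blotted to nitrocellulose, and probed overnight at 4 °C with anti-phospho-Akt mAb. Detection was by ECL.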

The target in experiment [8] is Mitogen-activated protein kinase 1 (Homo sapiens) (UniProt P28482). Put plainly: Binding affinity to ERK2.
Sequence of Mitogen-activated protein kinase 1 (Homo sapiens) (P28482 whole entry): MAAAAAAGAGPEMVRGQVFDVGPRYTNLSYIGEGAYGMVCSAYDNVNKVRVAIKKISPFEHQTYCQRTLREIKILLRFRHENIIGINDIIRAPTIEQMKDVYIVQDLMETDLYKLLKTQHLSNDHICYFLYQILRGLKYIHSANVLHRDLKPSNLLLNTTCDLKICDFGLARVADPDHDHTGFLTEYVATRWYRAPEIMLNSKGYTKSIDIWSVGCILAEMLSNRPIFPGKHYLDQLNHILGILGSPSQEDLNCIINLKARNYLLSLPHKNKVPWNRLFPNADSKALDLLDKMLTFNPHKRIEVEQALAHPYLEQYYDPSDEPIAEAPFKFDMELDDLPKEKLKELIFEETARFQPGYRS
Experiment [9] deals with RAC-alpha serine/threonine-protein kinase (Homo sapiens) (UniProt P31749). The experiment can be described thus: Inhibition of IL8-induced Akt phosphorylation in human neutrophils at 0.05 uM. In outline: as §2
Sequence of RAC-alpha serine/threonine-protein kinase (Homo sapiens) (P31749 whole entry): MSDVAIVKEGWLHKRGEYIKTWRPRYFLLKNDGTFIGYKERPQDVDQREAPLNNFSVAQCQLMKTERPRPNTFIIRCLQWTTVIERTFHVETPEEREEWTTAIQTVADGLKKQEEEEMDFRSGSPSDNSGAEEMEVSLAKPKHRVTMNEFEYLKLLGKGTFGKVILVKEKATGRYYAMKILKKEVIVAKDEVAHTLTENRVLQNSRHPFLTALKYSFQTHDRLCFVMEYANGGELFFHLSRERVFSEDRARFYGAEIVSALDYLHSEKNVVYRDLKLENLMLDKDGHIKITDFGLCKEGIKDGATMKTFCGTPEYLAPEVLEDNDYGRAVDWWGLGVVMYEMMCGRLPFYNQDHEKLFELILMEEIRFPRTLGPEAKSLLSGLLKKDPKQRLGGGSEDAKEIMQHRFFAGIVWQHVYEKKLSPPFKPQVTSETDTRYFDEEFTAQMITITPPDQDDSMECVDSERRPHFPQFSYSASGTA
Experiment [10] is filed under the species Homo sapiens. The experiment can be described thus: Inhibition of pyk2 50Kda region in human neutrophils assessed as reduction of IL8 stimulated tyrosin phosphorylation at 0.05 uM after 30 mins. The gist of the method: as §1
The species named for experiment [11] is Homo sapiens. The experiment can be described thus: Inhibition of pyk2 60-70Kda region in human neutrophils assessed as reduction of IL8 stimulated tyrosin phosphorylation at 0.05 uM after 30 mins. The gist of the method:
as §1

The species named for experiment [12] is Homo sapiens. The experiment can be described thus: Inhibition of pyk2 60-70Kda region in human neutrophils assessed as reduction of IL8 stimulated tyrosin phosphorylation at 0.06 uM after 30 mins. In outline: as §1
The target of experiment [13] is RAC-alpha serine/threonine-protein kinase (Homo sapiens) (UniProt P31749). Put plainly: Inhibition of IL8-induced Akt phosphorylation in human neutrophils at 0.06 uM. The gist of the method: as §2
The species named for experiment [14] is Homo sapiens. The experiment can be described thus: Inhibition of pyk2 50Kda region in human neutrophils assessed as reduction of IL8 stimulated tyrosin phosphorylation at 0.06 uM after 30 mins. The gist of the method: as §1

SMILES strings stand for the structures. Activity calls are given as the source filed them. The calls are words filed in the database; no cut-off is given here.

Sequence of Mitogen-activated protein kinase 3 (Homo sapiens) (P27361 whole entry): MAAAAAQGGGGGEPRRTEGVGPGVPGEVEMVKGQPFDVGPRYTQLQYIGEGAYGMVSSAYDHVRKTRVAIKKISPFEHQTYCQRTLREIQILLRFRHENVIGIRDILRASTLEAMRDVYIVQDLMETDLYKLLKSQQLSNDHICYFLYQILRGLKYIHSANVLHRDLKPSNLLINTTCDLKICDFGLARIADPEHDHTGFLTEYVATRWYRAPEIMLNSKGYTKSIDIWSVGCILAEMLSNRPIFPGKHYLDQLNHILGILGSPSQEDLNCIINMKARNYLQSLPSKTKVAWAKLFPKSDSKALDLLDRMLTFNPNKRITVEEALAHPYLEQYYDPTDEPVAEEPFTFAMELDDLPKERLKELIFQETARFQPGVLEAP
Sequence of Tyrosine-protein kinase HCK (Homo sapiens) (P08631 2-526 limits assumed): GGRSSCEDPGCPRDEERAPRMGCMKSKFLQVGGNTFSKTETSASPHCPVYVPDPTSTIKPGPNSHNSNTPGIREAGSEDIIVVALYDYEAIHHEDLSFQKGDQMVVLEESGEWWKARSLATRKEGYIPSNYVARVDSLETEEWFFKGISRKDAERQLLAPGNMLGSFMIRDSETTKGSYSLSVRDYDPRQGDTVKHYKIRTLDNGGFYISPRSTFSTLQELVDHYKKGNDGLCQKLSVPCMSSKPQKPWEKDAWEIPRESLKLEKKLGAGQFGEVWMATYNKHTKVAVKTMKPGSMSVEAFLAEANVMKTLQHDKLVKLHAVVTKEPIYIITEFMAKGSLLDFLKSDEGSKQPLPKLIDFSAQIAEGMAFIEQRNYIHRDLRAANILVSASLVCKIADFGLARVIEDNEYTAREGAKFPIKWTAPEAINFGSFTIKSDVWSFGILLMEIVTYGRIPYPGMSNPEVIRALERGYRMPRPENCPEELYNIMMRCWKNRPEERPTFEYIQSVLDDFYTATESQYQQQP

Consider `CCOC(=O)c1cnn(CC(O)c2ccccc2)c1NC(=O)NCc1ccccc1` (centres undefined), for which the inhibition in the experiment listed under Homo sapiens [1] worked out at 70%; in the experiment filed under Homo sapiens [5] it was 63%. For the same compound, the outcome in experiment [2], in [3], in experiment [4], in experiment [6], in experiment [7] and in [8] was inactive.
Consider `CCOC(=O)c1cnn(CC(O)c2ccccc2)c1NC(=O)Nc1ccccc1` (centres undefined), for which the outcome in [2], in [3], in [9], in experiment [4], in experiment [6] and in [8] was inactive. The inhibition in the experiment listed under Homo sapiens [10] is 71%; in the experiment listed under Homo sapiens [11] it was 81%.
Take `CCOC(=O)c1cnn(CC(O)c2ccccc2)c1NC(=O)NC(C)C` (centres undefined): the outcome in experiment [2], in [3], in [4], in experiment [13], in experiment [6] and in experiment [8] was inactive. For the same compound, the values for the inhibition in the experiment listed under Homo sapiens [12] and in the experiment listed under Homo sapiens [14] were 53% and 20%, respectively.
